The source of these data is ChEMBL document CHEMBL2417545, “6-methoxy-7-benzofuranoxy and 6-methoxy-7-indolyloxy analogues of 2-[2-(2,6-Dimethoxyphenoxy)ethyl]aminomethyl-1,4-benzodioxane (WB4101):1 discovery of a potent and selective α1D-adrenoceptor antagonist” (J Med Chem, 2013).

For orientation: pKi means the negative decadic logarithm of the Ki, by convention in mol/L.

pKi: −log10 of the molar value.

For assay [1], the target named is T1, Alpha-1A adrenergic receptor (Rattus norvegicus, UniProt P43140).
T1 sequence (P43140 whole entry): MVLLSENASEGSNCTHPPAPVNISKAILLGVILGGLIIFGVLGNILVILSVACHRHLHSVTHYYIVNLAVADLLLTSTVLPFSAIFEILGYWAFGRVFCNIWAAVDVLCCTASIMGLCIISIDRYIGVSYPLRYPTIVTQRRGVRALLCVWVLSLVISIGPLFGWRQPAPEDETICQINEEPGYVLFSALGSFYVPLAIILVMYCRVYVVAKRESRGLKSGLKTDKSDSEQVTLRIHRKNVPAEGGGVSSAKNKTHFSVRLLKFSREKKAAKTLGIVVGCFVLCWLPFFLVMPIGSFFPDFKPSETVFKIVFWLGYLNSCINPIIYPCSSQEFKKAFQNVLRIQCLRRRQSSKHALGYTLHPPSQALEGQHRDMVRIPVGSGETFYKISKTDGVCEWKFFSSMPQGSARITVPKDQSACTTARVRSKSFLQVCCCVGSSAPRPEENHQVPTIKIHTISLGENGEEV
Kind of assay: Antagonist activity at alpha-1A adrenoreceptor in Sprague-Dawley rat prostatic vas deferens assessed as inhibition of noradrenaline-induced tissue contraction after 30 mins by Schild plot analysis. The note with it: read-out: pA2 (converted). The essentials: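 Cumulative isotonic (−)-noradrenaline curves were run at 30 min intervals, the first discarded and the second taken as control, then a third after 30 min with antagonist. pA₂ from Schild plot, at least three antagonist concentrations, each tested 3−5 times.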

The target of assay [2] is T2, 5-hydroxytryptamine receptor 1A (Rattus norvegicus, UniProt P19327).
T2 sequence (P19327 whole entry): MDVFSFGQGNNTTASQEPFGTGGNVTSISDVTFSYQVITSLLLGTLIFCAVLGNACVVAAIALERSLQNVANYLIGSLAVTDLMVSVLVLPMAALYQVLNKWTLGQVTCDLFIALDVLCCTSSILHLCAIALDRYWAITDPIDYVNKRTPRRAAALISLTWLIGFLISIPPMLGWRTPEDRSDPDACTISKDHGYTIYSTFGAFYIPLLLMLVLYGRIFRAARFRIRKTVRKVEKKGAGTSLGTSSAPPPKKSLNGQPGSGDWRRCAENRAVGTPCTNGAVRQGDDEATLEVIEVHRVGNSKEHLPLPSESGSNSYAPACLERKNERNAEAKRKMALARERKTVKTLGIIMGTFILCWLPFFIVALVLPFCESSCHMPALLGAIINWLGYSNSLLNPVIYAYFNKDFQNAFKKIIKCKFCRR
Kind of assay: Displacement of [3H]-8-OHDPAT from 5-HT1A receptor in rat hippocampal membranes after 30 mins. The format is cell membranes, Hippocampus, Membrane. For orientation: In a radioligand displacement assay an active substance lowers the binding of a labelled ligand.

Assay [3] deals with T3, Alpha-1D adrenergic receptor (Homo sapiens, UniProt P25100).
T3 sequence (P25100 whole entry): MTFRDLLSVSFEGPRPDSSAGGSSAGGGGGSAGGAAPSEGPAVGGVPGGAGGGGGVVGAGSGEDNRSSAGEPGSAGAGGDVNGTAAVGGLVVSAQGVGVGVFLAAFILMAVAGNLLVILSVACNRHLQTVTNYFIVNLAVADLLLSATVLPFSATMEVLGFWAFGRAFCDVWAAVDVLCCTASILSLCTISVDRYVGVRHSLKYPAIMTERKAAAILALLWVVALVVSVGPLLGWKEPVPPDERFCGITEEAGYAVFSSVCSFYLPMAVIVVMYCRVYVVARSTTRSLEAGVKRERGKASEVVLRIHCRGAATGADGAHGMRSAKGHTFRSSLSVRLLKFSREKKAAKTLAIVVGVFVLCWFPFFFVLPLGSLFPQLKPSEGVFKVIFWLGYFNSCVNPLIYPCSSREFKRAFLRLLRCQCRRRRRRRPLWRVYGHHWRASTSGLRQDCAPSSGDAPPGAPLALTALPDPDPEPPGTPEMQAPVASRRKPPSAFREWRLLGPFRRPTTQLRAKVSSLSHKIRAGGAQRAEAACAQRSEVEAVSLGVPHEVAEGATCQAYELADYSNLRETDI
As to the kind of experiment: Displacement of [3H]prazosin from human alpha-1D adrenoreceptor expressed in CHO cells after 30 mins. Type of assay: cell-based. The procedure, abridged:
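Membranes from CHO cells expressing each α₁-AR subtype, incubated 30 min at 25 °C in 50 mM Tris HCl pH 7.7 with 10 μM pargyline and 0.1% ascorbic acid, plus 0.5 nM [³H]prazosin and varying test compound concentrations. Nonspecific binding was defined with 1 μM prazosin.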

Regarding `COc1ccc2ccoc2c1OCCNC[C@H]1COc2ccccc2O1.Cl`, in assay [1], the Kb is 0.0055 µM. Further, the pKi is 8.59 in assay [2] and 8.72 in assay [3].
The like results for `COc1ccc2c(c1OCCNC[C@H]1COc3ccccc3O1)OCC2.Cl` were, in that order, 0.0339 µM, 7.33 and 8.65.
The like results for `COc1ccc2c(c1OCCNC[C@H]1COc3ccccc3O1)NCC2.Cl.Cl` were, in that order, 0.00933 µM, 6.96 and 7.89.
Taken in the same sequence, the figures for `COc1ccc2cc[nH]c2c1OCCNC[C@H]1COc2ccccc2O1` were 0.0049 µM, 6.47 and 6.20.
